Bioassay records from PubChem.
Sampled rows, rich in hits. Any-hit rate of the full collection: about 1.8%.
CASP6 VEID inh = inhibitors of human caspase-6 | P55212 | purified caspase-6, Z-VEID-R110 cleavage fluorescence | inhibition, % at 12.5 µM | 350,000 tested, 0.53% active;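 active means mean inhibition across replicates at least about 35%, with every replicate also reaching that limit, limit read from the data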;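 further: 0% = median of neutral control wells and 100% = no fluorescence left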
TDP2 absorb = blocks human TDP2 phosphodiesterase activity | O95551 | recombinant TDP2, T5PNP hydrolysis, p-nitrophenol absorbance 415 nm | inhibition, % at 12.8 µM | 370,000 tested, 0.34% active;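 active means inhibition above the mean of all tested compounds plus 3 SD, set per campaign, cut at about 25% in these data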;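 further: 0% = DMSO with enzyme and 100% = buffer with substrate but no TDP2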
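System – recombinant human TDP2 · Amount – 120 nM TDP2 per well · Buffer or medium – Mg2+-containing Tris-HCl buffer, pH 7.5 · Reagent – T5PNP substrate, 5 mM · Dosing – 12.8 µM single point, 1% DMSO · Incubation – 2 h at 37 °C · Measured by – epi absorbance · Read-out basis – percent inhibition · Benchmarks – high control without enzyme, low control DMSO plus TDP2 · Repeats – singlicate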
LEDGF integ inh = blocks HIV-1 LEDGF/p75-dependent DNA integration; 370,000 tested, 0.64% active; TR-FRET IN-LEDGF/p75 DNA integration, Eu/Cy5; inhibition, % at 3.7 µM;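 active means inhibition above the screen-wide mean plus 3 SD, cut at about 13% in these data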;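 further: signal is the Cy5 over europium emission ratio at 671 and 618 nm; 0% = plate median of compound wells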
MBD2 inh = inhibitors of human MBD2 binding to methylated oligonucleotide. Q9UBB5. TR-FRET. inhibition, % at 4.4 µM. 370,000 tested, 0.31% active. AID 686964; in the data active means inhibition above about 13%
UHRF1 MBD2 ctr = human UHRF1 methylated DNA binding inhibitors; AID 687016; UHRF1 binding to methylated oligo, TR-FRET; inhibition, % at 4.4 µM; 370,000 tested, 0.75% active; in the data active means inhibition above about 21%;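 further: UHRF1 SRA domain binding a hemimethylated CpG hairpin DNA probe; 0% = median of test compound wells and 100% = reference inhibitor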
Target sequence (Q96T88 whole entry, looked up, the tested form may be a part): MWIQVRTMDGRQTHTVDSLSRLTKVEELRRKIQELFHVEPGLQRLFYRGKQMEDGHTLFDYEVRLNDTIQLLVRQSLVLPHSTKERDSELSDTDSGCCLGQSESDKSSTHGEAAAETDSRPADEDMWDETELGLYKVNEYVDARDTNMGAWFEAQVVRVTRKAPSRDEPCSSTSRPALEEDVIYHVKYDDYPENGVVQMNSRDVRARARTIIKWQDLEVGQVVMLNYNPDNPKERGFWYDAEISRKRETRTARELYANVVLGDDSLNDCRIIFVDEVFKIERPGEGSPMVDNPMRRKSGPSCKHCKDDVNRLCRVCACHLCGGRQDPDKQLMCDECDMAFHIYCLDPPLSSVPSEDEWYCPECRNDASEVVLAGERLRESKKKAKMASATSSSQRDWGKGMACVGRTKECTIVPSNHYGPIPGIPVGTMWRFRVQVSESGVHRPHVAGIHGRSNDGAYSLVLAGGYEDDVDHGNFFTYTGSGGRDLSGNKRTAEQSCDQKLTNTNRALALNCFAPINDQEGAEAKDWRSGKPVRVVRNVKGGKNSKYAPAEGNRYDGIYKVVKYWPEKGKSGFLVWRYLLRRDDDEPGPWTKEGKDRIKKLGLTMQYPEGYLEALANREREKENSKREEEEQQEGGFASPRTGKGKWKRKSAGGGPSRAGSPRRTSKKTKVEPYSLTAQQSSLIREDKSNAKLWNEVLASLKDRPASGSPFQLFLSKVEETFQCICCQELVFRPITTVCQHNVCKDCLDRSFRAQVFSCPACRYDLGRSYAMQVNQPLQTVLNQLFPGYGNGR
NSD2 inh = NSD2 (human) methyltransferase inhibition; O96028; NSD2 peptide methylation, AlphaScreen, 120 min; inhibition, % at 12.5 µM; 310,000 tested, 0.54% active; AID 743445; in the data active means inhibition above about 50%
IN multimer up = HIV-1 integrase multimerization activation, counter-screen; TR-FRET HIV-1 integrase multimerization, biochemical; shares compounds with LEDGF integ inh; 2,000 tested, 17% active; activation, % at 7.7 µM; in the data active means activation above about 8.9%
TRFRET interf = TR-FRET optical interference, LEDGF/p75 integration counter-screen; TR-FRET optical interference counterscreen, HIV-1 IN multimerization; shares compounds with LEDGF integ inh; inhibition, % at 7.7 µM; AID 1053135; 2,000 tested, under 10 active;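 active means inhibition above the mean over all tested compounds plus 3 SD, which no compound reached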;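 further: 0% = integrase with antibodies and DMSO and 100% = antibodies without integrase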
LEDGF integ conf = LEDGF/p75-dependent HIV-1 integration inhibition, confirmation. 2,000 tested, 36% active. AID 1053136. TR-FRET LEDGF/p75-dependent HIV-1 integration, biochemical. inhibition, % at 3.7 µM. shares compounds with LEDGF integ inh; in the data active means inhibition above about 14%
Active calls of the source: *.

How did C[C@H](CO)N1C[C@H](C)[C@@H](CN(C)S(=O)(=O)c2ccc(Cl)cc2)OCCCC[C@H](C)Oc2ccc(NC(=O)NC3CCCCC3)cc2C1=O do in these assays?
CASP6 VEID inh: -1

How did Cc1ccc(-n2nc3c(c2NC(=O)c2ccc(Br)o2)CSC3)c(C)c1 do in these assays?
TDP2 absorb: -3; LEDGF integ inh: 15*; MBD2 inh: -2; UHRF1 MBD2 ctr: -2; IN multimer up: 0; TRFRET interf: -1; LEDGF integ conf: 49*

Results for COc1ccc(CNC(=O)C[C@H]2CC[C@@H](NC(=O)c3cccc(F)c3)[C@H](CO)O2)cc1 ?
CASP6 VEID inh: -2

What do the screens show for `COc1ccc(-c2csc(NC(=O)c3ccccc3F)c2C(=O)O)cc1`?
CASP6 VEID inh: 2; TDP2 absorb: -5; LEDGF integ inh: 15*; MBD2 inh: 6; UHRF1 MBD2 ctr: -1; NSD2 inh: 0; IN multimer up: 3; TRFRET interf: -11; LEDGF integ conf: 10

What do the screens show for `COc1cccc(C(=O)Nc2nc(-c3ccccc3)c(-c3ccccc3)o2)c1`?
CASP6 VEID inh: -2; TDP2 absorb: -2; LEDGF integ inh: 14*; MBD2 inh: -2; UHRF1 MBD2 ctr: -1; NSD2 inh: -3; IN multimer up: 0; TRFRET interf: -2; LEDGF integ conf: 19*

How did O=C(NCc1ccc2c(c1)OCO2)c1ccc2c(c1)C(=O)N(Cc1cccnc1)C2=O do in these assays?
TDP2 absorb: -5; LEDGF integ inh: 1; MBD2 inh: 3; UHRF1 MBD2 ctr: 4; NSD2 inh: 0

Results for O=C(NC1CCCC1)C(c1cccnc1)N(C(=O)c1csnn1)C1CC1 (stereo not drawn) ?
TDP2 absorb: -2; LEDGF integ inh: -2; MBD2 inh: 4; UHRF1 MBD2 ctr: -1; NSD2 inh: -1

Results for FC(F)(F)c1cccc(OCCOCCn2cncn2)c1 ?
TDP2 absorb: 2; LEDGF integ inh: 21*; MBD2 inh: 0; UHRF1 MBD2 ctr: 2; NSD2 inh: 1; IN multimer up: -2; TRFRET interf: 12; LEDGF integ conf: 11

What do the screens show for `O=C(O)C1Nc2c(O)cccc2C2C=CCC12` (stereo not drawn)?
CASP6 VEID inh: 92*; TDP2 absorb: 20; LEDGF integ inh: 70*; MBD2 inh: 37*; UHRF1 MBD2 ctr: 74*; NSD2 inh: 26; IN multimer up: 8.9*; TRFRET interf: -30; LEDGF integ conf: 77*

Results for CCCc1ccc(S(=O)(=O)N2CCN(Cc3ccco3)CC2)cc1 ?
CASP6 VEID inh: 3; TDP2 absorb: 7; LEDGF integ inh: 0; MBD2 inh: 2; UHRF1 MBD2 ctr: -2; NSD2 inh: 5

Results for CCc1ccc(CN2CCC(CO)(CC3CCCCO3)CC2)o1 (stereo not drawn) ?
CASP6 VEID inh: -4; TDP2 absorb: -17; LEDGF integ inh: 13*; MBD2 inh: -2; UHRF1 MBD2 ctr: 0; NSD2 inh: 4; IN multimer up: 0; TRFRET interf: 2; LEDGF integ conf: 1

How did O=C(C[C@@H]1C[C@H]2c3cc(NC(=O)c4ccc5c(c4)OCO5)ccc3O[C@H]2[C@H](CO)O1)NC1CCCCC1 do in these assays?
CASP6 VEID inh: 0

How did CO[C@H]1CN(C)C(=O)c2cc(NC(=O)c3cnccn3)ccc2OC[C@H](C)N(C(C)=O)C[C@@H]1C do in these assays?
CASP6 VEID inh: 0

What do the screens show for `CCCc1cc(=O)oc2cc(OCC(=O)NCC3CCC(C(=O)O)CC3)ccc12` (stereo not drawn)?
CASP6 VEID inh: -2; TDP2 absorb: 0; LEDGF integ inh: 33*; MBD2 inh: -2; UHRF1 MBD2 ctr: -2; IN multimer up: -4; TRFRET interf: 14; LEDGF integ conf: 0

What do the screens show for `O=C(N/N=C/c1ccc([N+](=O)[O-])o1)C1CCCC1`?
CASP6 VEID inh: 23; TDP2 absorb: -1; LEDGF integ inh: 2; MBD2 inh: -8; UHRF1 MBD2 ctr: -4; NSD2 inh: 6
